Screening data from PubChem.
An excerpt weighted towards active compounds, which were near 6.4% of everything screened.
WT yeast gro inh – growth inhibition of WT strain, primary screen, mitochondrial fusion inhibitor project, WT and mutant strains, chemical genetic. mitochondrial fusion phenotypic screen. inhibition, % at 10 µM. hit rate 2.1% among 190,000. AID 1362, 2008; in the data active = inhibition above about 58%; tested in S. cerevisiae
GRIN3A LBD mod – binders of NR3A ligand-binding domain, primary screen, biophysical, differential scanning fluorimetry, uHTS; Tm shift relative to glycine control, % at 25 µM; NR3A LBD differential scanning fluorimetry, Tm shift; 0% = protein alone, 100% = glycine-bound protein; hit rate 2.5% among 340,000; AID 1259313, 2017;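 active = melting temperature shift of at least 10% of the positive control shift, at one fixed dose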
MPTP block – mitochondrial permeability transition pore inhibitors, primary screen, biochemical, isolated mouse mitochondria, absorbance; inhibition, % at 10 µM; hit rate 1.4% among 360,000; Ca2+ swelling absorbance, 30 min;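 active = inhibition of 50% or more, scaled per plate between neutral and stimulator controls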
EBV gp42 inh – Epstein-Barr virus gp42 inhibitors, primary screen, biochemical, uHTS, fluorescence polarization; hit rate 0.42% among 220,000; inhibition, % (tested at 21.74 µM); AID 1085, 2008; Fluorescence polarization binding assay, mP read-out; in the data active = inhibition above about 50%
Target sequence (Q1HVG2 whole entry, looked up): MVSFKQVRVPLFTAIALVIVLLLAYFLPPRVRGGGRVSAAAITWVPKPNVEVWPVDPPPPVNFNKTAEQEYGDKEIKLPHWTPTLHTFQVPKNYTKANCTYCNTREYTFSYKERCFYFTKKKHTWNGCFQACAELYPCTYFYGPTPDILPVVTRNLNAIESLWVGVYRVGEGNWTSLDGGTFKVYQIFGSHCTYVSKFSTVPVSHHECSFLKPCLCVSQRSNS
CHOP inh – inhibitors of CHOP promoter induction, primary screen, cell-based, unfolded protein response, luciferase reporter | CHO-K1 CHOP-promoter luciferase, tunicamycin-induced, 15-18 h | hit rate 3.8% among 220,000 | inhibition, % at 10 µM;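 active = compounds that reduced the stress-induced luciferase reporter signal by more than about 70% of percent inhibition, limit read from the data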
Tb MetRS inh – T. brucei MetRS inhibitors, primary screen, biochemical, luminescence | purified T. brucei MetRS, ATP depletion, Kinase-Glo luminescence | inhibition, % at 11.9 µM | hit rate 0.4% among 360,000 | AID 624268, 2012;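 active = inhibition above a per-plate cutoff of the control wells' mean inhibition plus 3 SD, cut at about 5.5% in these data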
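technique = Kinase-Glo luminescence, ATP depletion format | system = purified MetRS (methionyl-tRNA synthetase) enzyme from Trypanosoma brucei | timing = 15 min preincubation, 2 h reaction, all 25 °C | evaluation = percent inhibition versus plate control medians | dosing = single dose, 11.9 µM final nominal, 0.9% final DMSO | also added = substrates ATP, L-methionine and bulk Escherichia coli tRNA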
Rh123 counter – fluorescence retest of MPTP screen hits in isolated mitochondria, single concentration. shares compounds with MPTP block. inhibition, % at 10 µM. membrane potential, Rhodamine 123 fluorescence. hit rate 78% among 5,000; in the data active = inhibition above about 22%
MPTP abs DR – mitochondrial permeability transition pore inhibitors, dose response, biochemical, absorbance, uHTS hits. shares compounds with MPTP block. isolated mitochondria swelling. IC50, µM. hit rate 58% among 780. AID 651561, 2012; in the data active = IC50 below about 20 µM
MPTP cs DR – fluorescent counter-screen in isolated mitochondria, dose response, counter-screen for MPTP inhibitor project, biochemical, fluorescence, uHTS hits; shares compounds with MPTP block; isolated mitochondria counterscreen, fluorescence read-out; IC50, µM; hit rate 49% among 780; in the data active = IC50 below about 80 µM
Of the large screens only hits and unclear results are named; the others gave an inactive call (follow-up assays come after a bar, where shown).

S=C(Nc1ccc(Br)cc1)N1CCn2cccc2C1c1cccnc1 (stereo not given)	MPTP block 97 | Rh123 counter 92
Cc1ccccc1OCC(=O)Nc1ccncc1	none (no result: WT yeast gro inh, EBV gp42 inh, CHOP inh)
CCCCN(CC)CCNC(=O)c1cn(-c2ccc(Cl)cc2)c(=O)c2ccccc12	none
O=C(NCc1ccco1)c1ccccc1NS(=O)(=O)c1ccc(Br)s1	MPTP block 71 | Rh123 counter 81
O=C(NC1CC2CCCC(C1)N2C(=O)Nc1ccc(Cl)c(C(F)(F)F)c1)C1CC1 (stereo not given)	none
Cc1sc(NC(=O)/C=C/c2ccco2)c(C(=O)OC(C)C)c1C	MPTP block 52 | Rh123 counter inactive | MPTP abs DR inactive | MPTP cs DR inactive
c1ccc(C(Cc2nc(-c3ccncc3)no2)c2ccccc2)cc1	MPTP block 78 (no result: CHOP inh) | Rh123 counter 72
CCC1(c2ccc(F)cc2)NC(=O)N(CC(=O)N2CCc3ccccc3C2)C1=O (stereo not given)	none (no result: WT yeast gro inh, EBV gp42 inh, CHOP inh)
Cc1cccc(C)c1-n1c(C)cc(/C=N/NC(=O)CSc2ncccn2)c1C	MPTP block 88.6 | Rh123 counter inactive | MPTP abs DR inactive | MPTP cs DR 49.6
CC(C)CNC(=O)NC(=O)COC(=O)C1CSC2(c3ccc(F)cc3)CCC(=O)N12 (stereo not given)	none
CSc1nc(-c2ccc(Cl)cc2Cl)[nH]c(=O)c1C#N	MPTP block 88 | Rh123 counter 89
Clc1ccccc1-c1nc(-c2ccccc2)n[nH]1	none
CN1CCN(C(=O)c2ccc3c(=O)n(Cc4ccc(Cl)cc4)c(=S)[nH]c3c2)CC1	MPTP block 93.2 | Rh123 counter inactive | MPTP abs DR 17.5 | MPTP cs DR inactive
CCc1ccc(S(=O)(=O)c2nnn3c2nc(NCCNC(C)=O)c2ccccc23)cc1	MPTP block 65 | Rh123 counter 43
Cc1ccc(S(=O)(=O)Nc2ccc3nc(C)sc3c2)cc1	MPTP block 68 (no result: WT yeast gro inh) | Rh123 counter 105
CCc1ccccc1NC(=O)Nc1cccc(F)c1	MPTP block 76 | Rh123 counter 81
O=C(CCCCCCN1C(=O)c2ccccc2C1=O)Nc1nccs1	MPTP block 66 | Rh123 counter inactive | MPTP abs DR inactive | MPTP cs DR inactive
COc1ccc(Cc2noc(-c3ccccc3)n2)cc1OC	none
COC(=O)c1cccc(NC(=O)Nc2ccc(Cl)cc2)c1	GRIN3A LBD mod 35, MPTP block 77 (no result: WT yeast gro inh) | Rh123 counter 92
CC(=O)N/C(=C\c1ccccc1)C(=O)N1CCOCC1	none
COc1ccc(CN(C)S(=O)(=O)c2nnc(NC(=O)c3cccc(F)c3)s2)cc1	MPTP block 54 (no result: WT yeast gro inh, EBV gp42 inh, CHOP inh) | Rh123 counter 81
O=C(NCc1ccc2c(c1)OCO2)Nc1ccc([N+](=O)[O-])cc1	MPTP block 81 (no result: WT yeast gro inh, EBV gp42 inh, CHOP inh) | Rh123 counter 83
CCCCn1nnnc1C(c1cc2ccccc2o1)N1CCN(c2c(C)cccc2C)CC1 (stereo not given)	none (no result: WT yeast gro inh, GRIN3A LBD mod, EBV gp42 inh, CHOP inh)
CCCSc1nsc(NC(=O)Nc2ccc(F)cc2F)n1	GRIN3A LBD mod 14, MPTP block 97 (no result: WT yeast gro inh, EBV gp42 inh, CHOP inh) | Rh123 counter 85
O=C1OC(OC2CCCCC2)(c2ccccc2)c2ccccc21 (stereo not given)	none
O=C(Cc1n[nH]c(=O)[nH]c1=O)N/N=C/c1c(O)ccc2ccccc12	none
CC1CCc2c(sc(NC(=S)NC(=O)c3ccccc3)c2C#N)C1 (stereo not given)	MPTP block 66, CHOP inh 71 (no result: WT yeast gro inh) | Rh123 counter 70
Cc1nc2ccc(NS(=O)(=O)c3ccc(Br)cc3)cc2s1	MPTP block 81 (no result: WT yeast gro inh, EBV gp42 inh, CHOP inh) | Rh123 counter 99
O=C(O)c1cc(-c2cccc([N+](=O)[O-])c2)n[nH]1	none
Cc1ccc(S(=O)(=O)N(C)C[C@@H]2Oc3ccc(NS(C)(=O)=O)cc3CC(=O)N([C@H](C)CO)C[C@@H]2C)cc1	none (no result: WT yeast gro inh, EBV gp42 inh, CHOP inh)
Cc1ccc(S(=O)(=O)NCc2ccncc2)cc1	none (no result: CHOP inh)
CCOc1ccc2nc(NC(=O)COC)sc2c1	none
O=C(NCc1nc(-c2ccc(C(F)(F)F)cc2)no1)Nc1ccc(F)cc1F	MPTP block 54 (no result: WT yeast gro inh) | Rh123 counter 69
O=C(CCc1nnc(CCCc2ccccc2)o1)NCCc1ccccc1	none
Cc1ccc2c(c1)[nH]c1c(N3CCN(Cc4ccccc4)CC3)ncnc12	MPTP block 68 (no result: CHOP inh) | Rh123 counter 80
O=C(Nc1ccccc1Oc1ccccc1)c1cccc([N+](=O)[O-])c1	none
COc1ccc(-n2nc(C(=O)NCC(=O)N3CCN(Cc4ccccc4)CC3)c3ccccc3c2=O)cc1	none (no result: WT yeast gro inh, EBV gp42 inh, CHOP inh)
CCCCNC(=S)NNC(=O)c1cc(-c2ccncc2)nc2ccccc12	none (no result: WT yeast gro inh, EBV gp42 inh, CHOP inh)
CN1CCN(CCCNC(=O)c2ccc(/C=C3\Sc4ccccc4N(Cc4ccccc4F)C3=O)cc2)CC1	none
COc1ccc(/C=C2/C(=O)N(c3nc4ccccc4s3)N=C2CSc2ccc(Cl)cc2)cc1	MPTP block 91 | Rh123 counter 56
O=C(Nc1cccc(Cl)c1)N1CCSc2cc(Cl)ccc21	MPTP block 76 | Rh123 counter 88
CCOc1ccc(Br)cc1/C(C)=N\NC1=NCCN1	MPTP block 108 | Rh123 counter 67
O=C(Nc1ccc(F)cc1)C1C(c2ccccc2)C1(Cl)Cl (stereo not given)	MPTP block 91.6 | Rh123 counter 90.2
O=C(COC(=O)Cn1cnc2ccccc2c1=O)NNC(=O)c1ccc(Br)cc1	none (no result: WT yeast gro inh, EBV gp42 inh, CHOP inh)
CC(=O)c1c(C)[nH]c(C(=O)CSc2ccc(F)cc2)c1C	MPTP block 90 (no result: WT yeast gro inh) | Rh123 counter 84
CC(Oc1ccc(Br)cc1)C(=O)N1CCc2ccccc21 (stereo not given)	none
N#CC(C(=O)C1CCCCC1)c1nc2ccccc2[nH]1 (stereo not given)	none
Cc1ccc(C(=O)N2CCCC(CCC(=O)NCc3ccccc3F)C2)cn1 (stereo not given)	none (no result: WT yeast gro inh, EBV gp42 inh, CHOP inh)
Cc1ccc2nc(-c3ccncc3)cc(C(=O)Nc3ccc(F)cc3C)c2c1	none (no result: WT yeast gro inh, EBV gp42 inh, CHOP inh)
